Assay results: ChEMBL document CHEMBL1130162, “Structure-activity relationships of cysteine-lacking pentapeptide derivatives that inhibit ras farnesyltransferase” (J Med Chem, 1997)

target: Protein farnesyltransferase (Rattus norvegicus, UniProt Q02293+Q04631); assay: Inhibitory concentration against rat brain farnesyltransferase
Outline: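 Rat brain FTase (40-fold purified), pH 7.4, in 30 mM potassium phosphate, 5 mM phosphate plus 50 mM Hepes, or 50 mM Hepes. Buffer also held 7 mM DTT, 1.2 mM MgCl2 and protease inhibitors. Final substrates were 0.12 μM [1-3H]FPP and 0.1 μM biotinyl-aminoheptanoyl-TKCVIM, with inhibitor varied from DMSO stock. Reaction ran 30 min at 37 °C, was stopped with streptavidin beads, and was counted by scintillation proximity. Generally n = 2.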

Going from C[C@H](NC(=O)[C@@H](Cc1c[nH]c2ccccc12)NC(=O)[C@@H](COCc1ccccc1)NC(=O)[C@@H](Cc1ccc(OCc2ccccc2)cc1)NC(=O)[C@H](Cc1cnc[nH]1)NC(=O)OCc1ccccc1)C(N)=O to C[C@H](NC(=O)[C@H](Cc1c[nH]c2ccccc12)NC(=O)[C@@H](COCc1ccccc1)NC(=O)[C@@H](Cc1ccc(OCc2ccccc2)cc1)NC(=O)[C@@H](Cc1cnc[nH]1)NC(=O)OCc1ccccc1)C(N)=O, the IC50 rises from 35 nM to 8700 nM (250-fold). The first is the more potent here.

Going from C[C@H](NC(=O)[C@@H](Cc1c[nH]c2ccccc12)NC(=O)[C@@H](COCc1ccccc1)NC(=O)[C@@H](Cc1ccc(OCc2ccccc2)cc1)NC(=O)[C@@H](Cc1c[nH]cn1)NC(=O)[C@@H]1CCC(=O)N1)C(N)=O to C[C@H](NC(=O)[C@@H](Cc1c[nH]c2ccccc12)NC(=O)[C@@H](CCC(=O)O)NC(=O)[C@@H](Cc1ccc(OCc2ccccc2)cc1)NC(=O)[C@@H](Cc1c[nH]cn1)NC(=O)OCc1ccccc1)C(N)=O, the IC50 falls from over 20000 nM to 200 nM.

C[C@H](NC(=O)[C@@H](Cc1c[nH]c2ccccc12)NC(=O)[C@@H](COCc1ccccc1)NC(=O)C(CC1CCCCC1)NC(=O)[C@@H](Cc1cnc[nH]1)NC(=O)OCc1ccccc1)C(N)=O (stereo partly specified) and C[C@H](NC(=O)[C@@H](Cc1c[nH]c2ccccc12)NC(=O)[C@@H](COCc1ccccc1)NC(=O)C(CCC(N)=O)NC(=O)[C@@H](Cc1cnc[nH]1)NC(=O)OCc1ccccc1)C(N)=O (stereo partly specified) are within 1.5-fold of each other in IC50: 66 nM for the first, 54 nM for the second.

Going from CC(NC(=O)[C@@H](COCc1ccccc1)NC(=O)[C@@H](Cc1ccc(OCc2ccccc2)cc1)NC(=O)[C@@H](Cc1cnc[nH]1)NC(=O)OCc1ccccc1)C(=O)N[C@@H](C)C(N)=O (stereo partly specified) to CC(NC(=O)OCc1ccccc1)C(=O)N[C@H](Cc1ccc(OCc2ccccc2)cc1)C(=O)N[C@H](COCc1ccccc1)C(=O)N[C@H](Cc1c[nH]c2ccccc12)C(=O)N[C@@H](C)C(N)=O (stereo partly specified), the IC50 rises from 250 nM to over 20000 nM.

Going from C[C@H](NC(=O)[C@@H](Cc1c[nH]c2ccccc12)NC(=O)C(Cc1ccccc1)NC(=O)[C@@H](Cc1ccc(OCc2ccccc2)cc1)NC(=O)[C@@H](Cc1c[nH]cn1)NC(=O)OCc1ccccc1)C(N)=O (stereo partly specified) to CC(NC(=O)[C@@H](Cc1c[nH]c2ccccc12)NC(=O)[C@@H](COCc1ccccc1)NC(=O)[C@@H](Cc1ccc(OCc2ccccc2)cc1)NC(=O)[C@@H](Cc1c[nH]cn1)NC(=O)OCc1ccccc1)C(N)=O (stereo partly specified), the IC50 falls from 130 nM to 8.5 nM (15-fold). The second is the more potent here.

Compared with C[C@H](NC(=O)[C@@H](Cc1c[nH]c2ccccc12)NC(=O)[C@@H](COCc1ccccc1)NC(=O)[C@@H](Cc1ccc(OCc2ccccc2)cc1)NC(=O)[C@@H](Cc1cnc[nH]1)NC(=O)OCC1c2ccccc2-c2ccccc21)C(N)=O, COC(=O)[C@H](C)NC(=O)[C@@H](Cc1c[nH]c2ccccc12)NC(=O)[C@@H](COCc1ccccc1)NC(=O)[C@@H](Cc1ccc(OCc2ccccc2)cc1)NC(=O)[C@@H](Cc1cnc[nH]1)NC(=O)OCc1ccccc1 is 33-fold lower in IC50: 1600 nM for the first, 48 nM for the second. The second is the more potent here.

Compared with C[C@H](NC(=O)[C@@H](Cc1c[nH]c2ccccc12)NC(=O)[C@@H](COCc1ccccc1)NC(=O)C(CCC(=O)O)NC(=O)[C@@H](Cc1c[nH]cn1)NC(=O)OCc1ccccc1)C(N)=O (stereo partly specified), C[C@H](NC(=O)[C@@H](Cc1c[nH]c2ccccc12)NC(=O)[C@@H](COCc1ccccc1)NC(=O)[C@H](CC(=O)O)NC(=O)[C@@H](Cc1c[nH]cn1)NC(=O)OCc1ccccc1)C(N)=O is 2.1-fold higher in IC50: 18 nM for the first, 38 nM for the second.

Compared with C[C@H](NC(=O)[C@@H](Cc1c[nH]c2ccccc12)NC(=O)[C@@H](COCc1ccccc1)NC(=O)[C@@H](Cc1ccc(OCc2ccccc2)cc1)NC(=O)[C@@H](Cc1cnc[nH]1)NC(=O)OC1CCC1)C(N)=O, C[C@H](NC(=O)[C@@H](Cc1c[nH]c2ccccc12)NC(=O)[C@@H](CS)NC(=O)[C@@H](Cc1ccc(OCc2ccccc2)cc1)NC(=O)[C@@H](Cc1cnc[nH]1)NC(=O)OCc1ccccc1)C(N)=O is 800-fold lower in IC50: 3200 nM for the first, 4 nM for the second.

CC(NC(=O)[C@@H](Cc1ccc(OCc2ccccc2)cc1)NC(=O)[C@@H](Cc1c[nH]cn1)NC(=O)OCc1ccccc1)C(=O)N[C@H](Cc1c[nH]c2ccccc12)C(=O)N[C@@H](C)C(N)=O (stereo partly specified) and C[C@H](NC(=O)[C@@H](Cc1c[nH]c2ccccc12)NC(=O)[C@@H](COCc1ccccc1)NC(=O)[C@H](C)NC(=O)[C@@H](Cc1c[nH]cn1)NC(=O)OCc1ccccc1)C(N)=O are within 1.5-fold of each other in IC50: 1100 nM for the first, 1000 nM for the second.

C[C@H](NC(=O)[C@@H](Cc1c[nH]c2ccccc12)NC(=O)[C@@H](COCc1ccccc1)NC(=O)[C@@H](Cc1ccc(OCc2ccccc2)cc1)NC(=O)C(Cc1ccccc1)NC(=O)OCc1ccccc1)C(N)=O (stereo partly specified) and C[C@H](NC(=O)[C@@H](Cc1c[nH]c2ccccc12)NC(=O)[C@@H](COCc1ccccc1)NC(=O)[C@@H](Cc1ccc(OCc2ccccc2)cc1)NC(=O)C(Cc1c[nH]c2ccccc12)NC(=O)OCc1ccccc1)C(N)=O (stereo partly specified) cannot be ordered by IC50: over 20000 nM for the first, over 20000 nM for the second.

Going from C[C@H](NC(=O)[C@@H](Cc1c[nH]c2ccccc12)NC(=O)[C@@H](COCc1ccccc1)NC(=O)[C@@H](CCc1ccccc1)NC(=O)[C@@H](Cc1c[nH]cn1)NC(=O)OCc1ccccc1)C(N)=O to C[C@@H](NC(=O)[C@H](Cc1c[nH]c2ccccc12)NC(=O)[C@H](COCc1ccccc1)NC(=O)[C@H](Cc1ccccc1)NC(=O)[C@H](Cc1c[nH]cn1)NC(=O)OCc1ccccc1)C(N)=O (single isomer, unassigned), the IC50 falls from 18 nM to 9 nM (2-fold).

Going from C[C@@H](NC(=O)[C@H](Cc1c[nH]c2ccccc12)NC(=O)[C@H](COCc1ccccc1)NC(=O)[C@@H](Cc1ccc(O)cc1)NC(=O)[C@H](Cc1cnc[nH]1)NC(=O)OCc1ccccc1)C(N)=O (stereo in doubt) to C[C@@H](NC(=O)[C@H](Cc1c[nH]c2ccccc12)NC(=O)[C@H](COCc1ccccc1)NC(=O)[C@@H](Cc1ccccc1)NC(=O)[C@H](Cc1cnc[nH]1)NC(=O)OCc1ccccc1)C(N)=O (stereo in doubt), the IC50 falls from 170 nM to 79 nM (2.2-fold). The second is the more potent here.

Going from C[C@H](NC(=O)[C@@H](Cc1c[nH]c2ccccc12)NC(=O)[C@@H](COCc1ccccc1)NC(=O)[C@@H](Cc1ccc(OCc2ccccc2)cc1)NC(=O)[C@@H](Cc1c[nH]cn1)NC(=O)OCc1ccccc1)C(=O)O to CCNC(=O)[C@H](C)NC(=O)[C@@H](Cc1c[nH]c2ccccc12)NC(=O)[C@@H](COCc1ccccc1)NC(=O)[C@@H](Cc1ccc(OCc2ccccc2)cc1)NC(=O)[C@@H](Cc1c[nH]cn1)NC(=O)OCc1ccccc1, the IC50 rises from 48 nM to 170 nM (3.5-fold).

First: C[C@H](NC(=O)[C@@H](Cc1c[nH]c2ccccc12)NC(=O)[C@@H](COCc1ccccc1)NC(=O)[C@@H](Cc1ccc(OCc2ccccc2)cc1)NC(=O)[C@H](N)Cc1cnc[nH]1)C(N)=O
Second: C[C@H](NC(=O)[C@@H](Cc1c[nH]c2ccccc12)NC(=O)[C@@H](CO)NC(=O)[C@@H](Cc1ccc(OCc2ccccc2)cc1)NC(=O)[C@@H](Cc1cnc[nH]1)NC(=O)OCc1ccccc1)C(N)=O
The IC50 of the first is 2.5-fold higher: 4500 nM for the first, 1800 nM for the second.

Going from C[C@H](NC(=O)[C@@H](Cc1c[nH]c2ccccc12)NC(=O)[C@@H](COCc1ccccc1)NC(=O)[C@H](CS)NC(=O)[C@@H](Cc1c[nH]cn1)NC(=O)OCc1ccccc1)C(N)=O to C[C@H](NC(=O)[C@@H](Cc1c[nH]c2ccccc12)NC(=O)[C@@H](COCc1ccccc1)NC(=O)C(CCCCN)NC(=O)[C@@H](Cc1cnc[nH]1)NC(=O)OCc1ccccc1)C(N)=O (stereo partly specified), the IC50 falls from 4900 nM to 1900 nM (2.6-fold).

In the case of C[C@H](NC(=O)[C@@H](Cc1c[nH]c2ccccc12)NC(=O)[C@@H](COCc1ccccc1)NC(=O)[C@@H](Cc1ccc(OCc2ccccc2)cc1)NC(=O)[C@@H](Cc1cnc[nH]1)NC(=O)OCc1ccccc1)C(=O)NN, the IC50 is reported as 64 nM.
